Laboratory results taken from ChEMBL document CHEMBL4513216, “Probing the Open Global Health Chemical Diversity Library for Multistage-Active Starting Points for Next-Generation Antimalarials” (ACS Infect Dis, 2020).

Experiment: Toxicity liver stage against HepG2, at 10uM
Format: cell-based
Set-up: test concentration 10 uM, cell line HepG2-A16-CD81EGFP
Conditions: human, HepG2-A16-CD81EGFP cells; read-out: INHIBITION
Summary of the method: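 Uninfected HepG2-A16-CD81EGFP cells, 3 × 10^3 per well, 1536-well, plated on prespotted compound at 10 μM final, parasite-free screening media added to match infected plates; puromycin 10 μM positive, DMSO 0.5% negative; run in parallel with 48 h PbLuc assay at 37 °C, 5% CO2; viability by CellTiter-Glo luminescence, normalized to controls.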

Row | SMILES | cytotoxicity at 10 µM [%]
1 | CC(C)Oc1cccc(C(=O)C2CCCN(S(=O)(=O)C(C)C)C2)c1 (configuration not stated) | 5.47
2 | COc1ccc2c(c1)CN(Cc1ccco1)C(=O)CCN2 | -2.59
3 | CN1CCN2C[C@@H](CO)[C@H](c3ccccc3)[C@H]2C1 | 8.78
4 | COCCn1ccc2c(C(=O)O)cccc21 | -3.37
5 | Cc1cc(NCCN)nc(-c2ccccc2O)n1 | 7.61
6 | CC(C)(CO)Nc1c(NCc2ccccc2)c(=O)c1=O | -2.96
7 | CC1CCCN(c2nccn3c(=O)[nH]nc23)C1 (configuration not stated) | 12.1
8 | COc1ccc(Cc2nnc(NC(=O)C3CC34CCC4)s2)cc1OC (configuration not stated) | -2.21
9 | CNC(=O)C1CN(C(=O)c2cccs2)CCN(S(C)(=O)=O)C1 (configuration not stated) | 2.41
10 | CS(=O)(=O)c1cncnc1C1CCCN(C(=O)Cc2ccccc2F)C1 (configuration not stated) | 2.72
11 | Cc1cc(N2CCCC2(C)c2nc(C)cc(C(=O)N(C)C)n2)ncn1 (configuration not stated) | -0.846
12 | CN(C)[C@@H]1CN(C(=O)c2cc3ccc(F)cc3[nH]2)C[C@H]1O | 1.05
13 | COCC(=O)N1CCCC1c1cc(Nc2nnc(C)s2)nc(C)n1 (configuration not stated) | -6.15
14 | O=C(c1ccccn1)N1CCC2(CNS(=O)(=O)c3cnccc3O2)C1 (configuration not stated) | 14.5
15 | Cc1cc(NCCSc2nccn2C)n2ncnc2n1 | 17.5
16 | CCN(Cc1c(F)cccc1F)C(=O)c1ccncc1O | -1.22
17 | Cc1c(C(=O)N2CC(=O)N(C)C2)nnn1-c1cccc2cccnc12 | 5.64
18 | CCOc1ccc(NC(=O)c2[nH]c(C)cc2C)cc1CO | 21.3
19 | CC(C)OCCC(=O)NCC(O)c1c(Cl)cccc1Cl (configuration not stated) | -6.93
20 | O=C(NCc1ccc(-n2cncn2)nc1)c1cc[nH]n1 | -7.45
21 | O=c1[nH]c(C2CCOC2)nc2ccc(Br)cc12 (configuration not stated) | 7.85
22 | CC1CN(C)CCN1C(=O)c1cccn1Cc1cccnc1 (configuration not stated) | -13.5
23 | CCc1cc(NCCCc2nc(C)no2)nc(-c2ccncc2)n1 | 2.63

Row | SMILES | cytotoxicity at 10 µM [%]
24 | CC(C)(C(=O)N1CCC(CS(N)(=O)=O)CC1)c1ccccc1F | 6.03
25 | COc1ccc(N2CCC(NCc3csc(C(C)C)n3)CC2)cc1 | -15.9
26 | O[C@@H]1Cc2ccccc2[C@@H]1Nc1ncccc1F | 13.3
27 | O=C(NCc1ccccc1Cn1ccnc1)N1CCOCC1 | 0.84
28 | Cn1ccnc1CNC(=O)Nc1ccc(OC2CCC2)c(F)c1 | -4.92
29 | Cc1ccc(N2CCCC(N(C)Cc3c(C)noc3C)C2)nn1 (configuration not stated) | -14
30 | CCOC(=O)NC(CNC(=O)c1cccnc1SC)CC(C)C (configuration not stated) | 6.68
31 | CC(C)(C)c1noc(OCC(=O)NC2CCCC2)n1 | 2.68
32 | CC(=O)N1CCC(C(=O)NCCN2CCCC(C)C2)CC1 (configuration not stated) | 10.7
33 | O=C(Nc1ccnc(OC2CCOC2)c1)c1ccc(F)cc1Cl (configuration not stated) | 3.44
34 | Cc1cc(C)n(-c2ccccc2NC(=O)NCCCN(C)S(C)(=O)=O)n1 | -4.01
35 | CCN1CCCN(c2ncccc2C(=O)N2CCCCC2)CC1 | -5.1
36 | CCC(CNC1CCN(C(=O)N(C)C)CC1)Oc1ccccc1C (configuration not stated) | 3.98
37 | CS(=O)(=O)Cc1nc(CNc2ccc(F)c(F)c2)cs1 | -6.92
38 | NS(=O)(=O)N1CCC(C(=O)Nc2cccc(OC(F)F)c2)CC1 | -9.5
39 | CN(C)CCN(Cc1ccccc1)C(=O)C1=NNC(=O)CC1 | -6.49
40 | O=C(C1CSc2ccccc2O1)N1CCN(CCO)CC1 (configuration not stated) | -6.29
41 | COCC(=O)NCCSCCOc1cccc(Br)c1 | -9.2
42 | Cc1cc(C(=O)CN2CCN(c3cnccn3)CC2)c(C)n1C(C)C | 7.36
43 | CS(=O)(=O)c1nccn1Cc1ccc(OC(F)F)cc1 | -0.627
44 | Cc1cc(C(=O)N2CCN(Cn3cc(Cl)cn3)CC2)on1 | -6.81
45 | CCNC(=O)NC1CN(CC(=O)NCc2ccccc2C)C[C@@H]1OC (some centres not stated) | -1.6
46 | CCn1nc2c(cc1=O)CN(CC(=O)Nc1nccs1)CC2 | -4.74

Row | SMILES | cytotoxicity at 10 µM [%]
47 | COc1cc(OC)c(CNC(=O)NCc2ccc(C#N)cc2)c(OC)c1 | 8.01
48 | O=C(CCn1c(=O)oc2ccccc21)NCC(O)c1ccc(Cl)cc1 (configuration not stated) | -1.25
49 | O=C(Cc1ccccc1)NCCNS(=O)(=O)C1CCCCC1 | -1.95
50 | CC1c2ccsc2CCN1Cc1cc2c(cc1O)OCO2 (configuration not stated) | 11.7
51 | Cc1cc(C)n(CC2CCCN2C(=O)Cc2cn3ccsc3n2)n1 (configuration not stated) | -12.5
52 | Cc1nn(C)c(N(C)C)c1CNCc1cccc(CN(C)C(C)C)c1 | 11.4
53 | c1cnn(CC2CCCCN2c2ncnc3sccc23)c1 (configuration not stated) | 9.48
54 | Cc1nnc(C(C)NCC2(c3ccc(Cl)cc3)CCCC2)o1 (configuration not stated) | 8.29
55 | Cc1nc(C2CCCN(C(=O)c3scnc3C)C2)no1 (configuration not stated) | -3.18
56 | CN(CCn1nc2ccccn2c1=O)CC(=O)N1CCCC1 | 7.08
57 | COCCCN(CCOC)C(=O)Nc1ccccc1Br | 5.86
58 | COCC(=O)N1CCC2(C1)c1ccccc1S(=O)(=O)N2CC1CC1 (configuration not stated) | 4.39
59 | CN1CCO[C@@H]2CN(C(=O)NCc3cccc(F)c3)CC[C@@H]2C1 | -111
60 | Cn1cc(C2COC3(CCN(C(=O)c4ccc(F)cc4)CC3)C2)cn1 (configuration not stated) | 8.31
61 | CCc1ccc(S(=O)(=O)N2CCC3(CC(C(=O)NC)=NO3)C2)cc1 (configuration not stated) | -2.16
62 | Cc1cc(C)c2nc(CN3CCOCC(O)C3)cc(O)c2c1 (configuration not stated) | -3.89
63 | CCOc1ccc(-c2c(C#N)c(N)nc3c2COCC3)cn1 | -0.339
64 | Cc1cccc(C(C(=O)NCC2(Cn3nc(C)cc3C)CC2)N(C)C)c1 (configuration not stated) | 2.18
65 | c1cc2c(cc1-c1noc3c1CN(C1CCSC1)CC3)OCO2 (configuration not stated) | -16.9
66 | CSCCNC(=O)C1CCC(=O)N(C2CCCC2)C1 (configuration not stated) | -3.75
67 | CC(C)CS(=O)(=O)CCNC(=O)Nc1cccc2ncccc12 | -11
68 | CCOc1ccc(CCCC(=O)N2CCC(c3nnn[nH]3)CC2)cc1C | -3.57
69 | O=C(NCCc1nc2ccccc2s1)c1coc(CN2CCOCC2)c1 | -5.69

Row | SMILES | cytotoxicity at 10 µM [%]
70 | O=C(CN1CCCC1=O)NCc1cccnc1Oc1ccc(F)c(F)c1 | 1.87
71 | O=C(O)[C@@]12CN(c3cnccn3)C[C@@H]1CN(C1CCOCC1)C2 | 1.92
72 | CCCN1CCC(N2CCN(c3cccc(C)n3)CC2)CC1 | -10.8
73 | CCC1(C(=O)O)CCCN(C(=O)c2ccc(O)c(Cl)c2)C1 (configuration not stated) | -8.87
74 | Cc1cc(C[C@@H]2COC[C@@H]2NC(=O)CN2CCc3ccccc3C2)on1 | 6.7
75 | Cc1cn(Cc2nc(CC(C)C)nn2-c2ccccn2)c(=O)[nH]c1=O | -8.66
76 | CN(C)CCCN1CC2(CCN(C(=O)C3(C)CCCCO3)CC2)OC1=O (configuration not stated) | -8.76
77 | Cc1c(O)cccc1C(=O)N1CCCC2(C1)C(=O)N(C)c1ccccc12 (configuration not stated) | 4.34
78 | C=C(C)COc1cccc(C(=O)N(CC)Cc2noc(C)n2)c1 | -4.15
79 | Cc1ccsc1-c1nccn1CCN1CCCCC1CO (configuration not stated) | -8.11
80 | CC(C)N1CCCn2nc(C(=O)NCCc3c[nH]cn3)cc2C1 | 14.2
81 | O=S(=O)(c1c(N2CCCC2)ccc2nonc12)N1CCCC1 | 5.95
82 | CSCCCn1ccnc1-c1cccc(C#N)c1 | -13.3
83 | CCC(Oc1ccc(N(C)S(C)(=O)=O)cc1)C(N)=O (configuration not stated) | -4.18
84 | CC(NC(=O)C1CCN(C(C)C)CC1)c1nncn1C1CCCC1 (configuration not stated) | -6.93
85 | Cc1cc(N2CCC(c3nnc(CN(C)C)n3C3CC3)CC2)ccn1 | 7.57
86 | CNC(=O)C1(c2cnccn2)CCCN1C(=O)c1ccccc1OC (configuration not stated) | 3.1
87 | CCc1nnc2n1CCN(C(=O)c1cc3ccccc3[nH]1)C2 | 4.38
88 | Cc1cc(C)n(CC2CN(CC(=O)NC(C3CC3)C3CC3)CCO2)n1 (configuration not stated) | -0.544
89 | CC(C)c1nc(CN(C)C2CCCN(c3cccnn3)C2)no1 (configuration not stated) | -9.92
90 | CCOc1ccc(Cl)c(C(=O)N2CCCSCC2)n1 | -4.03
91 | COc1ccnc(N2CCN(C(=O)c3cccc(C#N)c3)CC2)n1 | -18.2
92 | c1csc(-c2noc(CNCCn3cccn3)n2)c1 | -8.21

Row | SMILES | cytotoxicity at 10 µM [%]
93 | Cc1nc(CN(C)C2CCN(CC3CCC3)C2)no1 (configuration not stated) | -8.19
94 | N#Cc1cccc(NC(=O)C2CCCN2c2nccs2)c1 (configuration not stated) | -5.28
95 | Cc1ccc(C(=O)N2CCCN(Cc3cccs3)CC2)c(=O)[nH]1 | 1.45
96 | NC(=O)c1cc(C2CCCN(CCOCC3CC3)C2)n[nH]1 (configuration not stated) | -11.5
97 | CCn1c(CN2CCN(C(=O)C3CCC3)CC2)nc2c(F)cccc21 | -3.78
98 | CC(C)C(=O)NC1CCCN(C(=O)c2cc(Cl)ccc2O)C1 (configuration not stated) | -11.4
99 | O=C(Nc1cc(F)ccc1OCC1CCCO1)N1CCCC1 (configuration not stated) | -6.49
100 | CN(C)c1cc(CNC(=O)Nc2ccc(F)cc2)ccn1 | 0.0418
101 | NC(=O)C1CCN(C(=O)c2cccc(OCc3cscn3)c2)CC1 | -15.5
102 | Cc1cnn(CCNCc2nc(Cc3ccccc3)no2)c1 | -7.7
103 | O=C(NCCNc1ccc(C(F)(F)F)cn1)c1ccc(Br)cc1F | 7.15
104 | CNc1cc2c(nn1)CCN(C(=O)c1cc(F)cc(F)c1)C2 | -5.97
105 | CC(=O)Nc1nc(C(=O)NC(C)c2ccc3c(c2)OCCO3)cs1 (configuration not stated) | 0.409
106 | Cc1n[nH]c(=O)c2c(NC(=O)CN3CCCC(C(F)(F)F)C3)oc(C)c12 (configuration not stated) | -4.87
107 | O=C(NCC1CC1)[C@H]1CN(Cc2nccs2)C[C@H]2OCC[C@@H]12 | -109
108 | COCCN1CCc2cc(C(=O)N(C)C)c(NC(C)C)nc2CC1 | -3.91
109 | CCOCC1CN(Cc2cnn(C)c2)Cc2nn(C)cc21 (configuration not stated) | 2.37
110 | Cc1noc([C@H]2C[C@H]3OCC[C@H]3N(Cc3ccc4c(c3)OCO4)C2)n1 | 2.67
111 | O=C(NC[C@]12COC[C@H]1CN(Cc1ccncc1)C2)c1ccco1 | 8.75
112 | O=C([C@H]1C[C@H]2CN(c3ncc(F)cn3)C[C@@H]1O2)N1CCOCC1 | -109
